Measurements collected from several papers.
Compare with care: the assays were run in different laboratories.

| Structure (SMILES) | species | medium | route | dose | setting | AUC(0-inf) [ng·h/mL] |
| --- | --- | --- | --- | --- | --- | --- |
| Oc1c(Br)cc(Cl)c2cccnc12 | Sprague-Dawley rat | plasma | intravenous | 2 mg/kg |  | 1200 |
| COc1ccc2c(Cc3ccccc3F)c3n(c(=O)c2c1OC)CCc1cc2c(cc1-3)OCO2 | rat | plasma | intravenous | 5 mg/kg |  | 22700 |
| CCc1nc(C(N)=O)c(Nc2ccc(N3CCC(N4CCN(C)CC4)CC3)c(OC)c2)nc1NC1CCOCC1 | male Sprague-Dawley rat | plasma | oral | 10 mg/kg |  | 11500 |
| Cc1c(-c2ccccc2)cccc1N1C(=O)c2cc(CN[C@H](C(=O)O)C(C)O)c(OCc3cccc(C#N)c3)cc2C1=O (stereo partly drawn) | Sprague-Dawley rat | plasma | oral | 50 mg/kg |  | 100 |
| O=C(Nc1cc(F)c(F)c(F)c1)c1ccc(F)c(S(=O)(=O)NCc2cccc(B(O)O)c2)c1 | male Sprague-Dawley rat | plasma | intravenous | 2 mg/kg |  | 246 |
| CCc1cc(OC)c2nccc(N3CCc4c(cc(Cn5ccnc5)cc4-c4cn(C)nc4C(F)(F)F)C3=O)c2c1 | male Sprague-Dawley rat | plasma | oral | 50 mg/kg |  | 10300 |
| COc1cc2c3c(n(CCCN4CCOCC4)c(=O)c2cc1OC)-c1cc2c(cc1C3=O)OCO2 | male Fischer 344 rat | plasma | intravenous | 24 mg/m² | single dose | 421 |
| CCc1cc(C(=O)NC)c2nccc(N3CCc4c(cc(Cn5ccnc5)cc4-c4cn(C)nc4C(F)(F)F)C3=O)c2c1 | male Sprague-Dawley rat | plasma | oral | 50 mg/kg | single dose | 11100 |
| CNC(=O)c1c(C)oc2cc(Oc3ncnc4cc(OC)c(OC)cc34)ccc12 | Sprague-Dawley rat | plasma | oral | 1 mg/kg | single dose | 6270 |
| COc1nc(-c2cc(C)c(N[C@@H](C)c3cc(F)cc(F)c3)nn2)ccc1-n1cnc(C)c1 | male Sprague-Dawley rat | plasma | oral | 5 mg/kg | single dose | 31900 |
| C#Cc1cccc(Nc2ncnc3cc(OCCOC)c(OCCOC)cc23)c1 | male Sprague-Dawley rat | plasma | oral | 12 mg/kg | single dose | 9260 |
| CCOC(=O)[C@@]12C[C@@H]1[C@@H](n1ccc3c(NC)nc(C#Cc4ccc(Cl)s4)nc31)[C@H](O)[C@@H]2O | male Sprague-Dawley rat | plasma | oral | 10 mg/kg |  | 371 |
| O=C(Nc1ccc(-c2nc(-c3ccc(Cl)cc3)no2)cc1)C1CC(=O)N(Cc2ccco2)C1 (stereo not drawn) | male Wistar rat | brain | intraperitoneal | 10 mg/kg |  | 12500 |
| COCCOC(=O)C1=C(C)NC(C)=C(C(=O)OC(C)C)C1c1cccc([N+](=O)[O-])c1 (stereo not drawn) | male Sprague-Dawley rat | plasma | intravenous | 3 mg/kg |  | 573 |
| CNCc1cc(-c2ccccc2F)n(S(=O)(=O)c2cccnc2)c1 | Sprague-Dawley rat | plasma | oral | 10 mg/kg |  | 645 |
